{"source": "ChEMBL document CHEMBL5154683", "about": "“A 5-FU Precursor Designed to Evade Anabolic and Catabolic Drug Pathways and Activated by Pd Chemistry In Vitro and In Vivo” (J Med Chem, 2022)", "key": {"[1]": {"molecular_target": "Albumin (Homo sapiens, UniProt P02768)", "sequence (P02768 whole entry)": "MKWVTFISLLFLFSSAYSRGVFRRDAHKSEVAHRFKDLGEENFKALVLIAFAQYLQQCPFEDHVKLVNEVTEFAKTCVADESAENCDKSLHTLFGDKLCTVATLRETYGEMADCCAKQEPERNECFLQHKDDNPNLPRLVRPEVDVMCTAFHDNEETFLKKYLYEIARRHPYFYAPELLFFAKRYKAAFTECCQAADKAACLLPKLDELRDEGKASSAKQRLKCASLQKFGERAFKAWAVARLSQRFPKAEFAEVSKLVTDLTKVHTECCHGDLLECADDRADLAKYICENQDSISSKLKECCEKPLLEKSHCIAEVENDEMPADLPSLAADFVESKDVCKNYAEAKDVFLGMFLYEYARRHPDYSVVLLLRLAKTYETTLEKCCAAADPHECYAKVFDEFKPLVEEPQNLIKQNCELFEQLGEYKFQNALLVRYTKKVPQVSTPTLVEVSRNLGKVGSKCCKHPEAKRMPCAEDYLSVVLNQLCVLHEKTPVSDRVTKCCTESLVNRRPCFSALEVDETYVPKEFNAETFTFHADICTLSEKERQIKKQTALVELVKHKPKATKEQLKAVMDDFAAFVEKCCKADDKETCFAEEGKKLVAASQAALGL", "test": "Binding affinity to human plasma albumin", "format": "ADME, cell-free"}, "[2]": {"test": "Mean residence time in female Wistar Han rat at 1000 mg/kg, po administered as single dose measured upto 24 hrs", "format": "ADME, organism-based", "details": "in vivo", "in_short": "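Single oral dose 1000 mg/kg in male and female rats, dosing volume 10 mL/kg (n = 6); animals observed 14 days with clinical checks, functional/neurobehavioral tests and body weight, necropsy on d15; exposure parameters from the toxicokinetic arm of this study.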"}, "[3]": {"test": "Toxicity in BALB/c nude mouse xenografted with human HCT-116 cells assessed as change in body weight at 75 to 150 mg/kg, po administered via oral gavage measured daily for 7 days", "format": "organism-based", "details": "in vivo, 168 h, dose 75-150 mg/kg, time 7 day", "in_short": "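Female BALB/c nude mice, 6–7 weeks, inoculated s.c. with 5 × 10⁵ HCT116 cells in 1:1 Matrigel/PBS; at 200–300 mm³ randomized; Pd resins (2 mg in 50 μL) injected intratumorally (groups 1–3), then oral gavage daily for 7 days with 150 or 75 mg/kg or vehicle; untreated group. Body weight daily, clinical signs twice daily.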"}, "[4]": {"test_system": "BXPC-3", "test": "Antiproliferative activity against human BxPC-3 cells assessed as increase in cytotoxicity at 1 uM incubated for 5 days in presence of Pd-resin by PrestoBlue dye based assay", "format": "functional, cell-based", "details": "time 5.0 day", "in_short": "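BxPC-3 (RPMI, 10% FBS, 2 mM glutamine) at 2500 cells/well, 48 h attachment, then fresh medium with 1 μM drug/prodrug ± 1 mg/mL Pd resins, 0.1% v/v DMSO, 5 d at 37 °C. Viability by PrestoBlue (10% v/v, 1 h, ex 540/em 590 nm), normalized to DMSO-treated cells; n = 3.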"}, "[5]": {"test": "Cmax in male Wistar Han rat at 10 mg/kg, po administered as single dose measured upto 24 hrs", "format": "ADME, organism-based", "set-up": "time < 24 hrs, dose 10 mg/kg, route po", "details": "in vivo", "in_short": "(§1)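 Male jugular-vein-cannulated Wistar Han rats, 263–319 g, single dose. IV: 1 mg/kg as 2 mL/kg of 0.5 mg/mL in 5% DMSO/95% HPCD (20% w/v), not fasted. PO: 10 mg/kg as 5 mL/kg of 2 mg/mL suspension in 5% DMSO/95% tween 80/HPCD vehicle, fasted overnight. Serial cannula blood sampling 0.083/0.25–24 h (n = 3/route); parent quantified by QToF against calibration curve.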"}, "[6]": {"test_system": "HCT-116", "test": "Antiproliferative activity against human HCT-116 cells assessed as increase in cytotoxicity at 1 uM incubated for 5 days in presence of Pd-resin by PrestoBlue dye based assay", "format": "functional, cell-based", "details": "time 5.0 day"}, "[7]": {"test": "Clearance in male Wistar Han rat at 1 mg/kg, iv administered as single dose measured upto 24 hrs", "format": "ADME, organism-based", "details": "in vivo", "in_short": "as §1"}, "[8]": {"test": "Volume of distribution at steady state in male Wistar Han rat at 1 mg/kg, iv administered as single dose measured upto 24 hrs", "format": "ADME, organism-based", "details": "in vivo, read-out: Vdss", "in_short": "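Male jugular-vein-cannulated Wistar Han rats (n = 3, 263–319 g, not fasted) given 1 mg/kg IV as 2 mL/kg of 0.5 mg/mL solution in 5% DMSO/95% HPCD (20% w/v). Serial blood via cannula from 0.083 to 24 h, mixed with heparinized water and stored at –20 °C. Parent quantified by QToF against a calibration curve.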"}, "[9]": {"test": "Metabolic stability in rat hepatocytes assessed as half life at 3 uM by LC-MS/MS analysis", "format": "ADME, cell-based, Hepatocyte", "in_short": "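Suspended hepatocytes (0.5 × 10⁶ cells/mL) in Williams E medium with 2 mM L-glutamine and 25 mM HEPES at 37 °C, compound added with 0.25% v/v DMSO after preincubation; aliquots quenched into methanol with internal standard at time points, centrifuged, supernatant analyzed by LC-MS/MS; two control compounds included.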"}, "[10]": {"test": "Plasma protein binding in rat at 5 uM", "format": "ADME, cell-free", "details": "read-out: PPB (converted)", "in_short": "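Binding of compound at 5 μM measured in rat and human plasma, with compound recovery determined; n = 3.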"}}, "note": "The source made the active and inactive calls. The rule behind the calls is not given here.", "data": [{"compound": "C#CCOc1ncc(F)c(OCC#C)n1", "values": [{"measurement": "Activity", "setting": "[1]", "result": 10, "unit": "%"}, {"measurement": "MRT", "setting": "[2]", "result": 13.4, "unit": "h"}, {"measurement": "Activity", "setting": "[3]", "result": "Non-Toxic"}, {"measurement": "Activity", "setting": "[4]", "result": "Active"}, {"measurement": "Cmax", "setting": "[5]", "result": 3610, "unit": "ng/mL"}, {"measurement": "Activity", "setting": "[6]", "result": "Active"}, {"measurement": "clearance", "setting": "[7]", "result": 52.1, "unit": "mL/min/kg"}, {"measurement": "Vd", "setting": "[8]", "result": 1.76, "unit": "L/kg"}, {"measurement": "half-life at 3 µM", "setting": "[9]", "result": 418, "unit": "min"}, {"measurement": "fraction unbound at 5 µM", "setting": "[10]", "result": 0.161}]}]}
